Results of several laboratories.
Each line is one published result; the experiments were not run side by side.
Target: Calcium/calmodulin-dependent protein kinase type II subunit beta (CAMK2B, Homo sapiens, UniProt Q13554)

| Compound | test | conditions | quantity | result |
| --- | --- | --- | --- | --- |
| Cc1ccc(-n2nc(C(C)(C)C)cc2NC(=O)Nc2ccc(OCCN3CCOCC3)c3ccccc23)cc1 | enzyme activity, inhibitor | 10 µM | inhibition | 22% |
| Cc1nc(Cc2cccc(C(F)(F)F)c2)sc1-c1ccc(C(N)=O)nc1 | cell-free assay, competition with immobilised ligand | 1 µM | remaining binding | 100% |
| COc1cccc2c(NCc3ccccc3)nc(-n3c(N)nc4ccccc43)nc12 | target engagement in cells, inhibitor, chemoproteomics | 20 mM | inhibition | -1.1% |
| O=C1NC(c2ccccn2)Sc2ccccc21 (stereo not drawn) | cell-free assay, competition with immobilised ligand | 1 µM | remaining binding | 100% |
| CCN(CC)CCNC(=O)c1c(C)[nH]c(/C=C2\C(=O)Nc3ccc(F)cc32)c1C | enzyme activity, inhibitor | 0.3 µM | inhibition | 57% |
| COc1cc2ncnc(Nc3ccc(Oc4ccccc4)cc3C)c2cc1OC | enzyme activity, inhibitor | 1 µM | inhibition | 8% |
| CS(=O)(=O)CCNCc1ccc(-c2ccc3ncnc(Nc4ccc(OCc5cccc(F)c5)c(Cl)c4)c3c2)o1 | cell-free assay | 0.5 µM | remaining signal | 93.8% |
| Cc1ccc(Nc2nccc(N(C)c3ccc4c(C)n(C)nc4c3)n2)cc1S(N)(=O)=O | enzyme activity, inhibitor | 10 µM | inhibition | 29% |
| CC(C)(C)c1nc(-c2cccc(NS(=O)(=O)c3c(F)cccc3F)c2F)c(-c2ccnc(N)n2)s1 | enzyme activity, inhibitor, radiometric | 1 µM | remaining activity | 78% |
| COc1ccc2c(c1)O[C@H](c1ccc(OC)c(OC)c1)C[C@@H]2NC(=O)C1(c2ccc3c(c2)OC(F)(F)O3)CC1 | cell-free assay, competition with immobilised ligand | 1 µM | remaining binding | 88% |
| C[S+]([O-])c1ccc(-c2nc(-c3ccncc3)c(-c3ccc(F)cc3)[nH]2)cc1 (stereo not drawn) | cell-free assay | 0.5 µM | remaining signal | 97.6% |
| CS(=O)(=O)N1CCCC(NC(=O)[C@H](CCC2CCCCC2)NC(=O)c2ccc(CNc3ncnc4c3nnn4-c3ccccc3)cc2)C1 (stereo partly drawn) | cell-free assay, competition with immobilised ligand | 0.1 µM | remaining binding | 100% |
| Cc1ncc([N+](=O)[O-])n1C(=NO)c1ccccc1C(F)(F)F | enzyme activity, inhibitor | 10 µM | inhibition | 13.6% |
| Cc1noc([C@H]2C[C@@H](c3ccc(C(F)(F)F)cc3)CN(C(=O)N3CCS(=O)(=O)C3)C2)n1 | cell-free assay, competition with immobilised ligand | 1 µM | remaining binding | 100% |
| O=C1Nc2ccc(Cl)cc2C1=Cc1cc(Cl)c(O)c(Cl)c1 | cell-free assay | 0.5 µM | remaining signal | 92% |
| CCCS(=O)(=O)Nc1ccc(F)c(C(=O)c2c[nH]c3ncc(-c4ccc(Cl)cc4)cc23)c1F | enzyme activity, inhibitor | 1 µM | inhibition | < 10% |
| Cc1cnc(NC2CCOCC2)nc1-n1cnc(C(=O)NC(CN)c2cc(F)cc(Cl)c2)c1 (stereo not drawn) | enzyme activity, inhibitor, radiometric | 1 µM | remaining activity | 87% |
| Clc1ccc(Nc2nnc(Cc3ccncc3)c3ccccc23)cc1 | cell-free assay | 0.5 µM | remaining signal | 109% |
| Cc1cc(NC(=O)c2cccc3cc(-c4cccc5[nH]nc(N)c45)ccc23)ccc1F | enzyme activity, inhibitor | 0.1 µM | activity vs control | 94% |
| O=c1cc(-c2cccc3c2Sc2ccccc2S3)oc(N2CCOCC2)c1 | enzyme activity, inhibitor | 0.5 µM | remaining activity | 106% |
| O=C(O)[C@H]1[C@H](Cn2nnc3ccccc3c2=O)CC[C@@H]1C(=O)c1ccc(OCCC2CCOCC2)cc1 | cell-free assay, competition with immobilised ligand | 1 µM | remaining binding | 100% |
| CNC(=O)c1cc(Oc2ccc(NC(=O)Nc3ccc(Cl)c(C(F)(F)F)c3)cc2)ccn1 | enzyme activity, inhibitor | 0.3 µM | inhibition | 27% |
| O=C1NC(=O)c2cc(Nc3ccc(F)cc3)c(Nc3ccc(F)cc3)cc21 | cell-free assay | 0.5 µM | remaining signal | 98.7% |
| c1ccc(CNc2nc(N3CCOc4ccccc43)nc3c2CCCC3)cc1 | target engagement in cells, inhibitor, chemoproteomics | 20 mM | inhibition | 12.7% |
| Cc1sc(C(=O)NC2COC2)cc1-n1cc(NC(=O)Nc2c(F)cccc2Cl)cn1 | enzyme activity, inhibitor | 10 µM | remaining activity | 100% |
| CN1CC(Oc2cnc(C#N)cc2-c2ccn3nc(NC(=O)C4CC4)cc3c2)C1 | enzyme activity, inhibitor | 1 µM | inhibition | -1% |
| CCCCN(CCCC)C(=O)CN1C[C@@H](c2cc(OC)c3c(c2)OCO3)[C@H](C(=O)O)[C@H]1CC(C)(C)CCC | cell-free assay, competition with immobilised ligand | 1 µM | remaining binding | 100% |
| CCCOc1ccc(OC)c(F)c1C(=O)c1ccc(C(=O)N[C@@H]2CNC[C@H]2NC(=O)c2ccc3[nH]ncc3c2)cc1 | enzyme activity, inhibitor | 10 µM | remaining activity | 53% |
| O=C(Nc1ccc(Oc2ccc(F)cc2)cc1)N1CCc2ncccc2[C@H]1c1ccc(F)cc1 | cell-free assay, competition with immobilised ligand | 1 µM | remaining binding | 100% |
| COc1cc(Cl)c(C(=O)N[C@@H](CN[C@H]2CC[C@@H](N)CC2)Cc2ccc(C#N)cc2)cc1-c1ccc(CN[C@H](C)c2ccc(C)cc2)o1 | enzyme activity, inhibitor | 1 µM | remaining activity | 94% |
